# Experimental data from different studies.
# Compare with care: the assays were run in different laboratories.
# Action: inhibitor
# rep methyltransferase: Replicase polyprotein 1ab, methyltransferase (rep, Severe acute respiratory syndrome coronavirus 2, UniProt P0DTD1)
# rep main protease: Replicase polyprotein 1ab, main protease (rep, Severe acute respiratory syndrome coronavirus 2, UniProt P0DTD1)
# rep papain-like protease: Replicase polyprotein 1ab, papain-like protease (rep, Severe acute respiratory syndrome coronavirus 2, UniProt P0DTD1)
SMILES,target,effect on,technique,pH,IC50 [µM]
Cc1cc(-c2nn3c(-c4ccccc4)nnc3s2)c2ccccc2n1,rep methyltransferase,enzyme activity,,,40.4
c1ccc(-c2nc(N3CCOCC3)[s+]n2-c2ccccc2)cc1,rep main protease,enzyme activity,,,0.328
CC(=O)O/N=C1/C(=O)N(Cc2cc(Cl)ccc2Cl)c2ccc(Cl)cc21,rep main protease,enzyme activity,,,17.9
CC(=O)N[C@@H](CS)C(=O)O,rep papain-like protease,enzyme activity,,,> 150
COC(=O)N[C@H](C(=O)N[C@@H](Cc1ccccc1)[C@@H](O)CN(Cc1ccc(-c2ccccn2)cc1)NC(=O)[C@@H](NC(=O)OC)C(C)(C)C)C(C)(C)C,rep main protease,enzyme activity,luciferase,,> 240
CCOc1cc(C(Nc2cc(C)ccn2)c2ccc3cccnc3c2O)ccc1OC (stereo not drawn),rep main protease,enzyme activity,,,0.27
CC(C)=CCOc1ccc(/C=C/C(=O)c2ccc(OCC=C(C)C)cc2OCC(=O)O)cc1,rep methyltransferase,enzyme activity,,,37.6
CCN(CC)S(=O)(=O)c1cccc(-n2sc3ccccc3c2=O)c1,rep main protease,enzyme activity,,,> 20
O=C(Oc1cncc(Cl)c1)c1cc2c(Cl)cc(Cl)cc2[nH]1,rep main protease,enzyme activity,,,0.0233
CNC(=O)c1c(NC(=O)c2sc(=S)n(-c3ccc(C)cc3)c2N)sc2c1CCCC2,rep methyltransferase,enzyme activity,,,35.7
Cc1cccc2c3c(ccc12)C1=C(C(=O)C3=O)[C@@H](C)CO1,rep papain-like protease,enzyme activity,FRET,pH 7.5,33
Nc1ccc(C(=O)N2CC3(CCC3)C[C@H]2CNC(=O)c2cncc3ccccc23)cc1O,rep main protease,enzyme activity,,,29.6
COC(=O)c1ccc(NC(=O)Cn2c3ccccc3n3c(=O)cc(-c4ccc(C)cc4)nc23)cc1,rep methyltransferase,enzyme activity,,,> 250
COc1ccc(O)c(C=NN2C(=O)c3ccccc3NC2c2cc(OC)ccc2O)c1 (stereo not drawn),rep main protease,enzyme activity in cells,,,6.5
CC(=O)Nc1ccc2occ(Cc3c(O)ccc4cc(-c5ccccc5)c(=O)oc34)c(=O)c2c1,rep methyltransferase,enzyme activity,,,43.3
COc1cc(C[C@@H](C)[C@@H](C)Cc2ccc(O)c(OC)c2)ccc1O,rep main protease,enzyme activity,FRET,,4.12
Cc1cc(C)cc(N2C(=O)CC(Sc3nnc[nH]3)C2=O)c1 (stereo not drawn),rep main protease,enzyme activity,fluorescence,,> 20
O=C(O)CNC(=O)CC1SC(=NN=Cc2c(-c3ccccc3)[nH]c3ccccc23)NC1=O (stereo not drawn),rep methyltransferase,enzyme activity,,,69.9
CC[N+](C)(CC)CCC[n+]1c(-c2ccccc2)c2cc(N)ccc2c2ccc(N)cc21,rep main protease,enzyme activity,,,> 20
Oc1c(Cl)cc(Cl)c(Cl)c1Cc1c(O)c(Cl)cc(Cl)c1Cl,rep methyltransferase,enzyme activity,,,8.65
CSc1ccc(C(=O)c2[nH]c(=O)[nH]c2C)cc1,rep main protease,enzyme activity,,,> 20
C=C(c1ccc(C(=O)O)cc1)c1cc2c(cc1C)C(C)(C)CCC2(C)C,rep main protease,enzyme activity in cells,,,20
CN(C)[C@@H]1C(O)=C(C(N)=O)C(=O)[C@@]2(O)C(O)=C3C(=O)c4c(O)cccc4[C@@](C)(O)[C@H]3[C@H](O)[C@@H]12,rep main protease,enzyme activity,luciferase,,> 240
COc1cc(C[C@@H]2NCCc3cc(O)c(O)cc32)cc(OC)c1OC,rep main protease,enzyme activity,,,> 20
